Key:
Mus musculus [1] = assay: Percentage inhibition in mouse by using Croton oil-inflamed mouse ear test (topical dosing).; format: functional; set-up: concentration or dose not given beside the values
Outline: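 Male Cox ICR mice (25–35 g), 10 per group. Left ear given 25 μL of 1% compound in ethanol, repeated ~17 h later; 1 h after that, both ears given 25 μL 2% croton oil. After 4 h, 5 mm ear punches weighed. % inhibition = [(C − T1)/C]×100, using left-minus-right weight differences versus vehicle controls.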

[2] = Acute toxicity after intraperitoneal dose at 33 mg/kg in mice; format: organism-based; set-up: dose 33 mg/kg, route intraperitoneal; settings: mouse, in vivo, ip, read-out: Lethality
Outline: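 Single intraperitoneal dose at the listed mg/kg; acute toxicity scored as % lethality = number of deaths / number of animals dosed, 7–10 animals per group.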

Rattus norvegicus = assay: Percentage analgesia by rat hot plate test after oral administration at 300 mg/kg.; format: functional
Outline: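 Rats fasted 18 h, prescreened on a 55 ± 0.5 °C hot plate (latency <12 s, else lowest <30 s) to set the 0 h value. Groups of 8 dosed orally in sesame oil (1 mL/200 g); latency read at 1.5, 3, 5 h (24 h if persisting). %analgesia = [(LT(t) − LT(0))/(60 − LT(0))]×100, taken at the time of maximal latency.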

Mus musculus [3] = assay: Latency time measured by mouse hot plate test after subcutaneous administration at 200 mg/kg; format: functional; set-up: unit: s
Outline: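 Male CF-1 mice, 8 per group, given test agent sc in 0.2 mL ethanol/Tween-80/saline (10/10/80); dose 0.68 mmol (200 mg/kg for capsaicin). Placed on copper surface held at 55 ± 0.5 °C. Paw-response latency (s) reported as group mean ± SD; pretest latency ~5 s.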

In the case of `C=CCCCCCCCCC(=O)NCc1ccc(O)c(OC)c1`, the Inhibition (Mus musculus [1]) is reported as 65.7%, the mortality [2] is reported as 50% and the Analgesia (Rattus norvegicus) is reported as 8%. For the same compound, the Latency (Mus musculus [3]) was 55.5.
